Data as given in ChEMBL document CHEMBL4699636, “Novel 2,7-Diazaspiro[4,4]nonane Derivatives to Inhibit Mouse and Human Osteoclast Activities and Prevent Bone Loss in Ovariectomized Mice without Affecting Bone Formation” (J Med Chem, 2020).
One block for each compound: values may come before it. The source made the active and inactive calls. The rule behind the calls is not given here.

Experiments:
[1] = molecular target: T1, Dedicator of cytokinesis protein 5 (Homo sapiens, UniProt Q9H7D0); experiment: Inhibition of C-terminal 6-histidine tagged human DOCK5 (1212 to 1642 residues) expressed in Escherichia coli assessed as reduction in nucleotide exchange efficiency at 20 to 60 uM by N-methylanthraniloyl-GDP fluorescence based nucleotide exchange assay; conditions: dose microM 20-60
How it was run: (§1)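 Mant-GDP-loaded His-tagged human RAC1 at 2.0 µM with 100 nM DOCK5 (residues 1212-1642) or TRIOGEF1 (R1232-T1550), both E. coli-expressed. Buffer: 50 mM Tris pH 8, 300 mM NaCl, 2 mM MgCl2, 1 mM DTT, 1% DMSO, 25 °C. Reaction started with 100 µM GTP. Fluorescence decay read at ex 360/em 440 nm, kobs by single-exponential fit, compound at 0, 20 or 60 µM, duplicates, as % of activity.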

Osteoclast [2] = experiment: Inhibition of resorption activity of mouse peripheral blood cell-derived osteoclasts at 5-10 uM incubated for 48 hrs by Kossa-staining based assay; type: functional, tissue-based; conditions: dose microM 5-10, time 48.0 hrs, in the assay text read “bone marrow-derived” for “peripheral blood cell-derived”
How it was run: (§2)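 Osteoclasts from C57BL/6J mouse bone marrow, M-CSF then M-CSF 30 ng/mL plus RANKL 100 ng/mL. Day-3 cells reseeded on calcium phosphate-coated wells, compound added next day in 0.5% DMSO for 48 h, 8 wells per condition. 4 wells TRAP-stained for osteoclast counts, 4 von Kossa-stained for resorbed area. Activity expressed as resorption normalized to osteoclast number.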

[3] = molecular target: Dedicator of cytokinesis protein 5 (Mus musculus) (UniProt B2RY04); experiment: Inhibition of N-terminal GFP tagged mouse DOCK5 expressed in HEK293T cells assessed as reduction in exchange activity at 100 uM incubated for 1 hr by Western blot analysis based Rac-GTP pull-down assay; type: cell-based
How it was run: (§3)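 HEK293T cells transiently expressing GFP-tagged DOCK5 DHR2 exchange domain (mouse, or human residues 1212-1642). Treated 1 h with compound in 1% DMSO, then lysed. Rac-GTP pulled down with GST-PakCRIB beads, 45 min at 4 °C, and detected by western blot. Band intensity normalized to lysate protein. Single dose 100 µM; dose-response in 1.5x steps for IC50.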

[4] = molecular target: T1, Dedicator of cytokinesis protein 5; experiment: Inhibition of N-terminal GFP tagged human DOCK5 (1212-1642 residues) expressed in HEK293T cells assessed as reduction in exchange activity incubated for 1 hr by Western blot analysis based Rac-GTP pull-down assay; type: cell-based; how it was run: as §3
[5] = molecular target: Dedicator of cytokinesis protein 5 (Mus musculus) (UniProt B2RY04); experiment: Inhibition of DOCK5 in mouse osteoclasts assessed as induction of podosome belt organization defects at 100 uM incubated for 4 hrs followed by compound wash out by overnight recovery by immunofluorescence based assay; type: tissue-based; conditions: Osteoclast
How it was run: (§4)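 Mouse bone-marrow osteoclasts, differentiated with M-CSF and RANKL on coverslips. Compound added to 100 µM final, 0.5% DMSO, for 4 h. Cells fixed directly, or after medium change and overnight recovery, then stained for vinculin and actin (phalloidin) and viewed by widefield microscopy for podosome belt organization.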

[6] = molecular target: Dedicator of cytokinesis protein 5 (Mus musculus) (UniProt B2RY04); experiment: Inhibition of DOCK5 in mouse osteoclasts assessed as induction of podosome belt organization defects at 100 uM incubated for 4 hrs by immunofluorescence based assay; conditions: Osteoclast; how it was run: as §4
Osteoclast [7] = experiment: Inhibition of resorption activity of mouse peripheral blood cell-derived osteoclasts at 8 uM incubated for 48 hrs by Kossa-staining based assay; type: functional, tissue-based; conditions: in the assay text read “bone marrow-derived” for “peripheral blood cell-derived”; how it was run: as §2
[8] = tested on: Osteoclast (Homo sapiens); experiment: Inhibition of resorption activity of human peripheral blood cell-derived osteoclasts at 1-20 uM incubated for 48 hrs by Kossa-staining based assay; conditions: dose microM 1-20, time 48.0 hrs
[9] = Toxicity in mouse peripheral blood cell-derived osteoclasts assessed as reduction in osteoclasts number at 5-10 uM incubated for 48 hrs by TRAP-staining based assay; type: tissue-based; conditions: osteoclast, in the assay text read “bone marrow-derived” for “peripheral blood cell-derived”
How it was run: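 Osteoclasts were derived from bone marrow of 4–8-week-old C57BL/6J mice, first with M-CSF 100 ng/mL for 48 h, then with M-CSF 30 ng/mL plus RANKL 100 ng/mL. At day 3 of differentiation they were detached with Accutase and seeded on calcium phosphate-coated wells. Next day, compound was added in 0.5% DMSO (8 wells/condition) for 48 h. Four wells were TRAP-stained (pH 5, tartrate, 1.5 h, 37 °C) and osteoclasts counted from images.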

Mus musculus [10] = experiment: Antiosteoporotic activity in C57BL6/J mouse model of OVX-induced bone loss assessed as serum CTX-1 level […] at 100 ug/kg, sc QD for 4 weeks (165.38 +/- 54.93 %); type: functional; conditions: dose 100 µg/kg
Mus musculus [11] = experiment: Antiosteoporotic activity in C57BL6/J mouse model of OVX-induced bone loss assessed as cortical thickness level in tibial diaphysis at 100 ug/kg, sc QD for 4 weeks by microCT analysis (179.27 +/- 7.57 um); type: functional; conditions: dose 100 µg/kg
Mus musculus [12] = experiment: Antiosteoporotic activity in C57BL6/J mouse model of OVX-induced bone loss assessed as trabecular thickness level in femoral metaphysis at 100 ug/kg, sc QD for 4 weeks by histomorphometry (39.96 +/- 5.42 um); type: functional; conditions: dose 100 µg/kg
[13] = Toxicity in C57BL6/J mouse model of OVX-induced bone loss assessed as effect on bone formation by measuring osteoblast surface per trabecular bone surface level in femoral metaphysis at 100 ug/kg, sc QD for 4 weeks by histomorphometry (5.03 +/ 2.92 %); type: organism-based; conditions: in vivo, 0.1 mg/kg, 672 h, dose 100 µg/kg
Mus musculus [14] = experiment: Antiosteoporotic activity in C57BL6/J mouse model of OVX-induced bone loss assessed as degree of anisotropy (range 0-1) level in tibial metaphysis at 100 ug/kg, sc QD for 4 weeks by microCT analysis (0.53 +/- 0.07); type: functional; conditions: dose 100 µg/kg
[15] = Toxicity in C57BL6/J mouse model of OVX-induced bone loss assessed as effect on bone formation by measuring bone formation rate per trabecular bone surface level in femoral metaphysis at 100 ug/kg, sc QD for 4 weeks by histomorphometry ([…]); type: organism-based; conditions: in vivo, 0.1 mg/kg, 672 h, dose 100 µg/kg
Mus musculus [16] = experiment: Antiosteoporotic activity in C57BL6/J mouse model of OVX-induced bone loss assessed as trabecular separation level in femoral metaphysis at 100 ug/kg, sc QD for 4 weeks by histomorphometry (319.80 +/- 106.52 um); type: functional; conditions: dose 100 µg/kg
Mus musculus [17] = experiment: Antiosteoporotic activity in C57BL6/J mouse model of OVX-induced bone loss assessed as trabecular bone volume per tissue volume level in tibial metaphysis at 100 ug/kg, sc QD for 4 weeks by microCT analysis (17.49 +/- 2.91 %); type: functional; conditions: dose 100 µg/kg
[18] = Toxicity in C57BL6/J mouse model of OVX-induced bone loss assessed as effect on bone formation by measuring mineralizing mineral apposition rate level in femoral metaphysis at 100 ug/kg, sc QD for 4 weeks by histomorphometry (1.62 +/ 0.21 um/d (lcm)); type: organism-based; conditions: in vivo, 0.1 mg/kg, 672 h, dose 100 µg/kg
[19] = Toxicity in C57BL6/J mouse model of OVX-induced bone loss assessed as effect on body weight at 100 ug/kg, sc QD for 4 weeks; type: organism-based; conditions: in vivo, 0.1 mg/kg, 672 h, dose 100 µg/kg
[20] = Toxicity in C57BL6/J mouse model of OVX-induced bone loss assessed as effect on bone formation by measuring mineralizing surface per trabecular bone surface level in femoral metaphysis at 100 ug/kg, sc QD for 4 weeks by histomorphometry (27.90 +/ 8.22 %); type: organism-based; conditions: in vivo, 0.1 mg/kg, 672 h, dose 100 µg/kg
Mus musculus [21] = experiment: Antiosteoporotic activity in C57BL6/J mouse model of OVX-induced bone loss assessed as structure model index level in tibial metaphysis at 100 ug/kg, sc QD for 4 weeks by microCT analysis (1.92 +/- 0.19); type: functional; conditions: dose 100 µg/kg
[22] = Toxicity in C57BL6/J mouse model of OVX-induced bone loss assessed as effect on bone formation by measuring number of osteoblasts per bone surface level in femoral metaphysis at 100 ug/kg, sc QD for 4 weeks by histomorphometry (4.55 +/ 2.53 /mm); type: organism-based; conditions: in vivo, 0.1 mg/kg, 672 h, dose 100 µg/kg
Mus musculus [23] = experiment: Antiosteoporotic activity in C57BL6/J mouse model of OVX-induced bone loss assessed as trabecular number level in femoral metaphysis at 100 ug/kg, sc QD for 4 weeks by histomorphometry (2.99 +/- 0.80 /mm); type: functional; conditions: dose 100 µg/kg
Mus musculus [24] = experiment: Antiosteoporotic activity in C57BL6/J mouse model of OVX-induced bone loss assessed as trabecular bone volume per tissue volume level in femoral metaphysis at 100 ug/kg, sc QD for 4 weeks by histomorphometry (11.67 +/- 2.37%); type: functional; conditions: dose 100 µg/kg
[25] = Toxicity in C57BL6/J mouse model of OVX-induced bone loss assessed as effect on bone formation by measuring osteocalcin level at 100 ug/kg, sc QD for 4 weeks […]; type: organism-based; conditions: in vivo, 0.1 mg/kg, 672 h, dose 100 µg/kg
Mus musculus [26] = experiment: Antiosteoporotic activity in C57BL6/J mouse model of OVX-induced bone loss assessed as trabecular pattern factor level in tibial metaphysis at 100 ug/kg, sc QD for 4 weeks by microCT analysis (17.17 +/- 3.41 […]); type: functional; conditions: dose 100 µg/kg
[27] = molecular target: Triple functional domain protein (Homo sapiens) (UniProt O75962); experiment: Inhibition of C-terminal 6-histidine tagged human TRIOGEF1 (R1232 to T1550 residues) expressed in Escherichia coli assessed as reduction in nucleotide exchange efficiency at 20 to 60 uM by N-methylanthraniloyl-GDP fluorescence based nucleotide exchange assay; conditions: dose microM 20-60; how it was run: as §1
[28] = tested on: Osteoclast (Homo sapiens); experiment: Toxicity in human peripheral blood cell-derived osteoclasts assessed as reduction in osteoclasts number at 20 uM incubated for 48 hrs by TRAP-staining based assay

T1 sequence (Q9H7D0 whole entry, the tested form may be a part): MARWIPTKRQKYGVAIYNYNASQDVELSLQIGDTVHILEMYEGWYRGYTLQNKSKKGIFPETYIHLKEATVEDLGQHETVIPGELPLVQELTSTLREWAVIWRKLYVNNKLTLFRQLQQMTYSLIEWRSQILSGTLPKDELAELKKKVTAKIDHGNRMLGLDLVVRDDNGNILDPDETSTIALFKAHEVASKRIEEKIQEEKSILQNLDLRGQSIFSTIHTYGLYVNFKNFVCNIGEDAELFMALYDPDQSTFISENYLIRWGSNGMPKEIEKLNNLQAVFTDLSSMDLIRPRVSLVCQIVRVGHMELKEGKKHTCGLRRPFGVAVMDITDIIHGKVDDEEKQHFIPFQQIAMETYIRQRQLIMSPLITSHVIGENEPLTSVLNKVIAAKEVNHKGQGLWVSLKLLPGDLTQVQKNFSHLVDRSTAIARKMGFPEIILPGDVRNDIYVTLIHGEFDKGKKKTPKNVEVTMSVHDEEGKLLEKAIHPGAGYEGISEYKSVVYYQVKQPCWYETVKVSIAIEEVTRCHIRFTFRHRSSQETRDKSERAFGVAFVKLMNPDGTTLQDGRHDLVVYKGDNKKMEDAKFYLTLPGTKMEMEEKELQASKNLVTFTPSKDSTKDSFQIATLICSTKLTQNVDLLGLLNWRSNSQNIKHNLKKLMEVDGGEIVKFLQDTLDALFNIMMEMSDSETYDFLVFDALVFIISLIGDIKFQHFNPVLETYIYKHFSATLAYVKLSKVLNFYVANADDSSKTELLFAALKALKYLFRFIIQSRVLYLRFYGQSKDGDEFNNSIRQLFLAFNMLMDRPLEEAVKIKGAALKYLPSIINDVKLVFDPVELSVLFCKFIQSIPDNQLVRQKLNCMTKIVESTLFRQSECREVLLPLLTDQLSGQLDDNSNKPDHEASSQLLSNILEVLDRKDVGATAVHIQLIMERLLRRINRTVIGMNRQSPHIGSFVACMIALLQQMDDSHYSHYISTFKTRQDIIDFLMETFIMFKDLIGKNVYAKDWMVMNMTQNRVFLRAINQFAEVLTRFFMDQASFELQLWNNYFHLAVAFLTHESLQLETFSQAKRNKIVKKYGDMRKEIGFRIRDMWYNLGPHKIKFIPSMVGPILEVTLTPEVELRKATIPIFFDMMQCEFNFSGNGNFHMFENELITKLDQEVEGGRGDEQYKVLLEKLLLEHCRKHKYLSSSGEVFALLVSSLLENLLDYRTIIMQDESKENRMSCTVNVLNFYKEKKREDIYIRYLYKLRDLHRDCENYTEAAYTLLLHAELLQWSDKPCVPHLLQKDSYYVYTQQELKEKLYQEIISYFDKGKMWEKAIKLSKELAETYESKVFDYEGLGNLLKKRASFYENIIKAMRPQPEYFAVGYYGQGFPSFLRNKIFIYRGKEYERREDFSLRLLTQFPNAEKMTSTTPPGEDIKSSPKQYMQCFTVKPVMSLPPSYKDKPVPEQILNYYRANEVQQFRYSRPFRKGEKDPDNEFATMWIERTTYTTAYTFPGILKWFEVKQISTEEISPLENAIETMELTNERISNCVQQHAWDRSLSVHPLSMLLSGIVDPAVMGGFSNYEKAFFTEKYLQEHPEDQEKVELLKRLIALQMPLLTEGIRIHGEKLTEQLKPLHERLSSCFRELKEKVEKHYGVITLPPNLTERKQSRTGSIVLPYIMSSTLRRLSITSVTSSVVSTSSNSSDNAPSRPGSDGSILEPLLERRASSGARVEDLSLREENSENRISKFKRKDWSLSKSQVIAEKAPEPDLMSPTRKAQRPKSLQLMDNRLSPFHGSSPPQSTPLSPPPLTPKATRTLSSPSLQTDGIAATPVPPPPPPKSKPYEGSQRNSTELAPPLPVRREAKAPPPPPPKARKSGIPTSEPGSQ
Sequence of Dedicator of cytokinesis protein 5 (Mus musculus) (B2RY04 whole entry, the tested form may be a part): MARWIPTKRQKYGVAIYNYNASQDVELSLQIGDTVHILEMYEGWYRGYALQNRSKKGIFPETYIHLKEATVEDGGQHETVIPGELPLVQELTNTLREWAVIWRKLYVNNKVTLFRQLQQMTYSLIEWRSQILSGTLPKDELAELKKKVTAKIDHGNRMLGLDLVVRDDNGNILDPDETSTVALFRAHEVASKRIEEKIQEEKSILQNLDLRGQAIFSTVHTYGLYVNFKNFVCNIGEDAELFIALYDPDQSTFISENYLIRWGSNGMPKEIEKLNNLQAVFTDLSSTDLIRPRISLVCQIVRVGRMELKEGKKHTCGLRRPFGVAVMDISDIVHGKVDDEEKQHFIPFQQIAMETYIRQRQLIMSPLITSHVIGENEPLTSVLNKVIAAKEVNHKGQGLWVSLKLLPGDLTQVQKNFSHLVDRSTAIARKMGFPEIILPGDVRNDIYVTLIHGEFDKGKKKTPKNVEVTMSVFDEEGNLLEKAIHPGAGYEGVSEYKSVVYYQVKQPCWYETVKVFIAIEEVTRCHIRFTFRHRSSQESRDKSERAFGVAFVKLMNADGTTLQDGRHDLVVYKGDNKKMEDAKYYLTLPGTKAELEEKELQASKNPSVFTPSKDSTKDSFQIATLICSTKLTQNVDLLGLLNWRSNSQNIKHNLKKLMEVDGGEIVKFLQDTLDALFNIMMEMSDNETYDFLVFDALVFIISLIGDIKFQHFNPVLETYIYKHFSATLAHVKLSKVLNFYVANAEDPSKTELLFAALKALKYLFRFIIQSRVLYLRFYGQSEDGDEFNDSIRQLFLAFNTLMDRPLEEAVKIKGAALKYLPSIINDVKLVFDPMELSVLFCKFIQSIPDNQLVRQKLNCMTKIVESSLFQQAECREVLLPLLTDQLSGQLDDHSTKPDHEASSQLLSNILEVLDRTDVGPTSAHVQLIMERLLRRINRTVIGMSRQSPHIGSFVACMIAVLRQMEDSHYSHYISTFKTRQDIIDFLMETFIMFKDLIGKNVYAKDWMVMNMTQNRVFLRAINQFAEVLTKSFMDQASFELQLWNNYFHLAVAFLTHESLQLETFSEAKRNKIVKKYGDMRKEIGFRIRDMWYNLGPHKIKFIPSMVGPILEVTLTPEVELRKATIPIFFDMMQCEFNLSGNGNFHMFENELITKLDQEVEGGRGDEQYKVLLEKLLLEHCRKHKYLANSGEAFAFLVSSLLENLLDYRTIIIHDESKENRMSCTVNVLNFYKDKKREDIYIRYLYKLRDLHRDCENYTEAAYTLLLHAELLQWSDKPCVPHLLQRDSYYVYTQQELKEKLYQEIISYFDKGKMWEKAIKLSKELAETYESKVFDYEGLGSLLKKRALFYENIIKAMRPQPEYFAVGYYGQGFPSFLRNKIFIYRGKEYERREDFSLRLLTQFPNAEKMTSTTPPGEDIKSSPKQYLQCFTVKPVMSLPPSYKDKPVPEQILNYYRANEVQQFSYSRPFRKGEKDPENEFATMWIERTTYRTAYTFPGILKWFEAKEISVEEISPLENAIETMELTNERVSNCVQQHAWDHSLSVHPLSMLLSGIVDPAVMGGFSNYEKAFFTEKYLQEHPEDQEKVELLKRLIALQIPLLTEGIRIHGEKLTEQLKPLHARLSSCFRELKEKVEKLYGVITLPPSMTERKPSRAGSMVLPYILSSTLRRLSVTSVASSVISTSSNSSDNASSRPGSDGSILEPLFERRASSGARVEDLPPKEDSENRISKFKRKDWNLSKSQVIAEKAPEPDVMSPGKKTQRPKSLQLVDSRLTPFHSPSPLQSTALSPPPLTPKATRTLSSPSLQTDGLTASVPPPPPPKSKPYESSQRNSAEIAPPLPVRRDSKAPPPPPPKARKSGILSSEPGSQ

Compound: Cn1cc(CN2CC[C@@]3(C2)[C@@H](O)CN(c2ccccc2)S3(=O)=O)c2ccccc21 (racemic)
inhibition [1]: inactive
inhibition (Osteoclast [2]): Active

Compound: NCCCC(O)(P(=O)(O)O)P(=O)(O)O
inhibition [8]: Active

Compound: O=S1(=O)N(c2ccccc2)C[C@H](O)[C@]12CCN(Cc1ccc3c(c1)CCC3)C2 (racemic)
inhibition [1]: inactive
inhibition (Osteoclast [2]): Active

Compound: COc1ccc(CN2CC[C@@]3(C2)[C@@H](O)CN(c2ccccc2)S3(=O)=O)cc1F (racemic)
inhibition [1]: inactive
inhibition (Osteoclast [2]): Active

Compound: O.O=P(O)(O)C(O)(Cn1ccnc1)P(=O)(O)O [ZOLEDRONIC ACID]
Activity (Mus musculus [10]): 73.18%
Activity (Mus musculus [11]): 189.5 um
Activity (Mus musculus [12]): 44.8 µm
Activity [13]: 0.52%
Activity_index (Mus musculus [14]): 0.25
Activity [15]: 34.28 um3/um2/yr
Activity (Mus musculus [16]): 132.16 um
Activity (Mus musculus [17]): 43.96%
Activity [18]: 1.11 micrometer/day
Activity [19]: Non-Toxic
Activity [20]: 8.51%
Activity_index (Mus musculus [21]): -1.36
Activity [22]: 0.54 /millimeter
Activity (Mus musculus [23]): 5.92 /millimeter
Activity (Mus musculus [24]): 26.19%
Activity [25]: 42.55%
Activity (Mus musculus [26]): -35.6 1/mm

Compound: O=S1(=O)N(c2ccccc2)C[C@H](O)[C@]12CCN(Cc1ccccc1Cl)C2 (racemic)
inhibition [1]: inactive
inhibition (Osteoclast [2]): Active

Compound: O=S1(=O)N(c2ccccc2)C[C@H](O)[C@]12CCN(Cc1cnc3ccccc3c1)C2 (racemic)
inhibition [1]: inactive
inhibition (Osteoclast [2]): Active

Now from value to compound, other results behind:

inhibition [3]: Active
IC50 [4]: 24 µM
inhibition [5]: inactive
inhibition [1]: inactive
inhibition [6]: Active
Compound: O=S1(=O)N(c2ccccc2)C[C@H](O)[C@]12CCN(Cc1cccc(Cl)c1)C2 (racemic)
inhibition (Osteoclast [2]): Active
inhibition (Osteoclast [7]): Active

inhibition [1]: inactive
Compound: COc1ccc(N2CCC3(CCN(Cc4cccc(Cl)c4)C3)C2=O)cc1C (stereo unspecified)
inhibition (Osteoclast [2]): Active
Activity [9]: Toxic

inhibition [27]: inactive
inhibition [1]: 67%
Compound: O=S1(=O)N(c2ccccc2)C[C@H](O)[C@]12CCN(Cc1ccc(Cl)c(Cl)c1)C2 (racemic)
Activity [28]: Toxic
inhibition (Osteoclast [2]): Active
inhibition [8]: Active

inhibition [1]: inactive
Compound: O=C1N(c2cccc(F)c2)CCC12CCN(Cc1cccc(Cl)c1)C2 (stereo unspecified)
inhibition (Osteoclast [2]): Active
Activity [9]: Toxic
